For series [1], the system named is Plasmodium vinckei petteri. Nature of the series: Antiplasmodial activity against Plasmodium vinckei petteri infected in CD mouse assessed as suppression of parasitemia at 1 mg/kg/day, po measured on day 5 post-infection by Giemsa staining. It counts as functional. As to conditions: 120 h. An outline of the steps:
(§1)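 Four-day suppressive test in female CD mice (20 ± 2 g) infected with 10^6 P. vinckei petteri-infected erythrocytes on day 0. Groups of five were dosed i.p. (DMSO vehicle) or p.o. (carboxymethylcellulose vehicle) on days 0–3 at 0.5–20 mg/kg/day. Parasitemia was read from Giemsa-stained tail-blood smears (≥5,000 erythrocytes). % inhibition = (control − treated parasitemia)/control × 100.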

The subject of the next series is MCF7. Nature of the series: Cytotoxicity against human MCF7 cells assessed as incorporation of [3H]hypoxanthine after 48 hrs. As to conditions: mcf7, 48 h. It counts as cell-based. An outline of the steps:
(§2)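 Vero, MCF7 and THP1 cells were grown under the P. falciparum culture conditions, except that 10% fetal calf serum replaced 5% human serum. Cells were incubated 48 h with serial drug dilutions. Growth was measured by [3H]hypoxanthine incorporation relative to untreated controls. IC50 is the mean ± SEM of ≥3 independent experiments.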

For series [2], the system named is Plasmodium vinckei petteri. Kind of series: Antiplasmodial activity against Plasmodium vinckei petteri infected in CD mouse assessed as suppression of parasitemia at 5 mg/kg/day, ip measured on day 5 post-infection by Giemsa staining. It counts as functional. The following applies: 120 h, route intraperitoneal. In a few lines: as §1
Series [3] has as its system Plasmodium vinckei petteri. Nature of the series: Antiplasmodial activity against Plasmodium vinckei petteri infected in CD mouse assessed as suppression of parasitemia at 20 mg/kg/day, po measured on day 5 post-infection by Giemsa staining. Format: functional. The following applies: 120 h. An outline of the steps:
as §1

Series [4] concerns Plasmodium vinckei petteri. Kind of series: Antiplasmodial activity against Plasmodium vinckei petteri infected in ip dosed CD mouse assessed as suppression of parasitemia measured on day 5 post-infection by Giemsa staining. As to conditions: 120 h. It counts as functional. An outline of the steps: as §1
Series [5] relates to Plasmodium vinckei petteri. Kind of series: Antiplasmodial activity against Plasmodium vinckei petteri infected in po dosed CD mouse assessed as mean survival time at 1 mg/kg/day, po for 4 days measured upto day 21 post-infection. Format: functional. In a few lines: (§3)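 Female CD mice were infected with 10^6 P. vinckei petteri-infected erythrocytes and dosed i.p. or p.o. on days 0–3, five per group. Survival was followed to day 21. Mean survival time is the area under the Kaplan–Meier survivor function. Where mice survived, an extended mean was obtained by exponential extension of the survivor function to zero. Comparisons used the log rank test.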

Series [6] has as its system Plasmodium vinckei petteri. Kind of series: Antiplasmodial activity against Plasmodium vinckei petteri infected in po dosed CD mouse assessed as extended mean survival time at 10 mg/kg/day, po for 4 days. It counts as functional. In a few lines:
as §3

Series [7] has as its system Plasmodium vinckei petteri. Nature of the series: Antiplasmodial activity against Plasmodium vinckei petteri infected in po dosed CD mouse assessed as mean survival time at 0.5 mg/kg/day, ip for 4 days measured upto day 21 post-infection. Format: functional. An outline of the steps: as §3
In series [8] the test system is Plasmodium vinckei petteri. Kind of series: Antiplasmodial activity against Plasmodium vinckei petteri infected in po dosed CD mouse assessed as mean survival time at 1 mg/kg/day, ip for 4 days measured upto day 21 post-infection. Format: functional. In a few lines:
as §3

Series [9] deals with Plasmodium vinckei petteri. Kind of series: Antiplasmodial activity against Plasmodium vinckei petteri infected in po dosed CD mouse assessed as extended mean survival time at 5 mg/kg/day, ip for 4 days. Format: functional. In a few lines: as §3
Another series concerns THP-1. Nature of the series: Cytotoxicity against human THP1 cells assessed as incorporation of [3H]hypoxanthine after 48 hrs. It counts as cell-based. As to conditions: thp-1, 48 h. In a few lines: as §2
The subject of series [10] is Plasmodium vinckei petteri. Nature of the series: Antiplasmodial activity against Plasmodium vinckei petteri infected in po dosed CD mouse assessed as extended mean survival time at 1 mg/kg/day, ip for 4 days. It counts as functional. In a few lines:
as §3

Series [11] has as its system Plasmodium falciparum. Kind of series: Antiplasmodial activity against Plasmodium falciparum W2 gametocytes assessed as suppression of parasitemia […] by Giemsa staining. It counts as functional, organism-based. An outline of the steps: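 W2 gametocytogenesis was induced on day 0 by a modified Ifediba–Vanderberg method, with N-acetylglucosamine added on day 10. Increasing compound dilutions were added on day 13. On day 15, Giemsa-stained thin smears were counted (≥10,000 erythrocytes each) to estimate gametocytemia against untreated and reference-drug controls. IC50 is the mean ± SEM of ≥3 independent experiments.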

The subject of series [12] is Plasmodium vinckei petteri. Kind of series: Antiplasmodial activity against Plasmodium vinckei petteri infected in po dosed CD mouse assessed as mean survival time at 10 mg/kg/day, po for 4 days measured upto day 21 post-infection. It counts as functional. An outline of the steps: as §3
For series [13], the system named is Plasmodium vinckei petteri. Nature of the series: Antiplasmodial activity against Plasmodium vinckei petteri infected in po dosed CD mouse assessed as extended mean survival time at 1 mg/kg/day, po for 4 days measured upto day 21 post-infection. It counts as functional. In a few lines: as §3
Series [14] concerns Plasmodium vinckei petteri. Nature of the series: Antiplasmodial activity against Plasmodium vinckei petteri infected in po dosed CD mouse assessed as suppression of parasitemia measured on day 5 post-infection by Giemsa staining. It counts as functional. The following applies: 120 h. An outline of the steps: as §1
Series [15] has as its system Plasmodium vinckei petteri. Nature of the series: Antiplasmodial activity against Plasmodium vinckei petteri infected in po dosed CD mouse assessed as mean survival time at 5 mg/kg/day, ip for 4 days measured upto day 21 post-infection. Format: functional. In a few lines:
as §3

Series [16] has as its system Plasmodium vinckei petteri. Nature of the series: Antiplasmodial activity against Plasmodium vinckei petteri infected in CD mouse assessed as suppression of parasitemia at 10 mg/kg/day, po measured on day 5 post-infection by Giemsa staining. Format: functional. As to conditions: 120 h. In a few lines:
as §1

Series [17] has as its system Plasmodium vinckei petteri. Nature of the series: Antiplasmodial activity against Plasmodium vinckei petteri infected in CD mouse assessed as suppression of parasitemia at 0.5 mg/kg/day, ip measured on day 5 post-infection by Giemsa staining. As to conditions: 120 h, route intraperitoneal. Format: functional. In a few lines:
as §1

Series [18] has as its system Plasmodium vinckei petteri. Nature of the series: Antiplasmodial activity against Plasmodium vinckei petteri infected in po dosed CD mouse assessed as extended mean survival time at 0.5 mg/kg/day, ip for 4 days. Format: functional. In a few lines:
as §3

The test system of another series is Vero. Kind of series: Cytotoxicity against african green monkey Vero cells assessed as incorporation of [3H]hypoxanthine after 48 hrs. It counts as cell-based. The following applies: chlorocebus sabaeus. An outline of the steps:
as §2

Series [19] has as its system Plasmodium vinckei petteri. Kind of series: Antiplasmodial activity against Plasmodium vinckei petteri infected in CD mouse assessed as suppression of parasitemia at 1 mg/kg/day, ip measured on day 5 post-infection by Giemsa staining. Format: functional. The following applies: 120 h, route intraperitoneal. An outline of the steps:
as §1

Series [20] concerns Plasmodium vinckei petteri. Nature of the series: Antiplasmodial activity against Plasmodium vinckei petteri infected in po dosed CD mouse assessed as extended mean survival time at 20 mg/kg/day, po for 4 days. It counts as functional. In a few lines: as §3
In series [21] the test system is Plasmodium vinckei petteri. Nature of the series: Antiplasmodial activity against Plasmodium vinckei petteri infected in CD mouse assessed as suppression of parasitemia at 10 mg/kg/day, ip measured on day 5 post-infection by Giemsa staining. It counts as functional. As to conditions: 120 h, route intraperitoneal. In a few lines:
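Four-day suppressive test in female CD mice (20 ± 2 g) infected on day 0 with P. vinckei petteri-infected red blood cells in RPMI. Groups of five treated i.p. once daily, days 0–3; DMSO-only mice were the i.p. control. Parasitemia was counted on Giemsa-stained tail-blood smears (at least 5,000 erythrocytes). Inhibition % = (control − treated parasitemia)/control × 100.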

Series [22] relates to Plasmodium vinckei petteri. Kind of series: Antiplasmodial activity against Plasmodium vinckei petteri infected in po dosed CD mouse assessed as mean survival time at 10 mg/kg/day, ip for 4 days measured upto day 21 post-infection. It counts as functional. In a few lines:
as §3

Series [23] has as its system Plasmodium vinckei petteri. Nature of the series: Antiplasmodial activity against Plasmodium vinckei petteri infected in po dosed CD mouse assessed as extended mean survival time at 10 mg/kg/day, ip for 4 days. Format: functional. An outline of the steps:
as §3

A further series concerns Plasmodium berghei. Kind of series: Antiplasmodial activity against Plasmodium berghei infected in ip dosed mouse. It counts as functional.
The next series deals with Plasmodium yoelii yoelii. Kind of series: Antiplasmodial activity against Plasmodium yoelii yoelii infected in po dosed rodents. It counts as functional.
The subject of series [24] is Plasmodium falciparum. Kind of series: Antiplasmodial activity against Plasmodium falciparum F32 assessed as suppression of parasitemia after 4 hrs by Giemsa staining. Format: functional, organism-based. As to conditions: F32, 4 h. An outline of the steps:
(§4)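 Asexual blood-stage P. falciparum growth inhibition, run by a modified Desjardins method. Parasites were grown by a modified Trager–Jensen culture and synchronized by magnetic enrichment plus 5% D-sorbitol lysis. F32 is chloroquine-sensitive; FcB1 and W2 are chloroquine-resistant. IC50 is the mean ± SEM of at least three independent experiments.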

Series [25] relates to Plasmodium falciparum. Nature of the series: Antiplasmodial activity against Plasmodium falciparum W2 assessed as suppression of parasitemia after 4 hrs by Giemsa staining. It counts as functional, organism-based. The following applies: W2, 4 h. In a few lines: as §4
Series [26] has as its system Plasmodium falciparum. Kind of series: Antiplasmodial activity against Plasmodium falciparum FcB1/Columbia assessed as suppression of parasitemia after 4 hrs by Giemsa staining. Format: functional, organism-based. An outline of the steps:
as §4

A word on the inhibition in vivo: it is the share of the control response that was lost under treatment. A word on the ED50: it is the dose that gives a 50% effect, or the effect in half of the subjects. In general, IC50 refers to the concentration that gives 50% inhibition.

Structures are written as SMILES.

Consider `CC[C@H](C)C(=O)O[C@@H]1[C@H]2C(C)=CC(=O)[C@@H](O)[C@]2(C)[C@H]2[C@@H](O)[C@H](O)[C@@]3(C)OC[C@@]24[C@@H]1OC(=O)[C@H](OC(=O)[C@@H](C)CC)[C@@H]34` [SIMALIKALACTONE E], for which the inhibition in vivo at 1 mg/kg/day in series [1] stood at 55%; in series [19] it was 98%. Also, the figures for the Activity with MCF7, in the series on THP-1 and with Vero were 47 nM, 33 nM and 6.574 µM, respectively. Further, the inhibition in vivo at 5 mg/kg/day in series [2] turned out to be 100%. The inhibition in vivo at 20 mg/kg/day in [3] came to 100%. In addition, the figures for the median effective dose (ED50) in [4], in series [8] (Plasmodium vinckei) and in [14] were 0.5 mg/kg/day, 3 mg/kg/day and 1 mg/kg/day, respectively. In addition, the MST was determined as 11 days in series [5]; 15.01 days in series [6]; 16.4 days in series [7]; 18.6 days in series [8]; 20.57 days in series [9]; 93.89 days in series [10]. For the same compound, the MST is 12.4 days in series [12]; 13.61 days in series [13]; 11.4 days in series [15]; 41.07 days in [18]; 16.41 days in [20]. In addition, the IC50 in the series on Plasmodium falciparum [11] was 1.12 µM. The inhibition in vivo at 10 mg/kg/day in [16] came to 95%. For the same compound, the inhibition in vivo at 0.5 mg/kg/day in series [17] is 59%.
Regarding `CCN(CC)CCCC(C)Nc1ccnc2cc(Cl)ccc12` (stereo not drawn) [CHLOROQUINE], the Activity in the series on MCF7 is > 500 nM; in the series on THP-1, > 500 nM; with Vero, > 0.5 µM. The inhibition in vivo at 5 mg/kg/day in series [2] amounted to 100%. Also, the inhibition in vivo at 10 mg/kg/day in series [21] turned out to be 100%. The MST turned out to be 12.8 days in series [15], 19.2 days in series [22] and 43.87 days in series [23]. Besides, the inhibition in vivo at 1 mg/kg/day in series [19] is ≤ 0%.
With `CC[C@@H](C)C(=O)O[C@H]1C(=O)O[C@@H]2C[C@H]3C(C)=CC(=O)[C@@H](O)[C@]3(C)[C@H]3[C@@H](O)[C@H](O)[C@]4(C)OC[C@]32[C@@H]14` [SIMALIKALACTONE D], the Activity was < 20 nM with MCF7, < 2 nM in the series with THP-1 and 0.058 µM with Vero. Further, the ED50 in the series on Plasmodium berghei turned out to be 0.2 mg/kg/day; with Plasmodium yoelii yoelii, 3.7 mg/kg/day.
As to `COc1cc(NC(C)CCCN)c2ncccc2c1` (stereo not drawn) [PRIMAQUINE], the concentration for half-maximal inhibition (IC50) with Plasmodium falciparum [24] came out at 6.17 µM; in the series with Plasmodium falciparum [25], 7.14 µM; with Plasmodium falciparum [26] it was 8.9 µM; in the series on Plasmodium falciparum [11], 8.9 µM. In addition, in the series on Vero, the Activity is 340 µM.

Values taken from ChEMBL document CHEMBL1649241, “Antimalarial activity of simalikalactone E, a new quassinoid from Quassia amara L. (Simaroubaceae)” (Antimicrob Agents Chemother, 2009).
